An excerpt weighted towards active compounds, which were near 2.1% of everything screened.
PAX8 reporter = inhibitors of PAX8-driven TPO luciferase reporter, primary screen, RMG-I cells, single concentration | SteadyGlo, 24 h | inhibition, % at 12.6 µM | 1.2% of 360,000 active;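 active = mean replicate inhibition at least 60% with every replicate also reaching 60%; inconclusive = only one of the two criteria is met; inactive = mean below 60% and not all replicates reaching 60%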;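 also: luciferase light reporting Pax8 driven TPO promoter activity; plate controls were median of neutral control wells for no effect and mitoxantrone controls for full effect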
EWS-Fli inh = EWS/Fli-driven NR0B1 reporter inhibitors, primary screen, A673 cells, NR0B1 luciferase, luminescence, MLPCN library. inhibition, % at 12.6 µM. AID 651661, 2012. 0.67% of 350,000 active. viability-normalised;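 active = mean inhibition of at least 50% after viability correction, with every replicate also passing that limit; inconclusive = mean reaches 50% but only one of two replicates passes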;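 also: firefly luciferase signal divided by Alamar Blue viability fluorescence both relative to DMSO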
GSIS activator = GLuc luminescence reporter in INS-1E cells, primary screen for activators of glucose-dependent secretion of insulin; AID 743287, 2014; INS-1E GLuc reporter insulin secretion, 2-3 h; 0.61% of 370,000 active; activation, % at 16.6 µM;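 active = lowest replicate activation of at least 40%, so every replicate reaches that level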;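 also: 0% = median of neutral control wells and 100% = median of IBMX positive control wells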
MLL AF4-AF9 inh = inhibitors of AF4 peptide binding to AF9, primary screen, biochemical, AlphaScreen, biotin-AF4 peptide, FLAG-AF9, single point; Protein AF-9 (Homo sapiens), P42568; inhibition, % at 10 µM; 0.47% of 350,000 active;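 active = every replicate reaching a set inhibition limit, whatever the replicate mean, cut at about 25% in these data; inconclusive = mean inhibition reaches that limit but some replicates miss it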;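 also: 0% = plate neutral control median and 100% = total signal loss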
Target sequence (P42568 whole entry, looked up): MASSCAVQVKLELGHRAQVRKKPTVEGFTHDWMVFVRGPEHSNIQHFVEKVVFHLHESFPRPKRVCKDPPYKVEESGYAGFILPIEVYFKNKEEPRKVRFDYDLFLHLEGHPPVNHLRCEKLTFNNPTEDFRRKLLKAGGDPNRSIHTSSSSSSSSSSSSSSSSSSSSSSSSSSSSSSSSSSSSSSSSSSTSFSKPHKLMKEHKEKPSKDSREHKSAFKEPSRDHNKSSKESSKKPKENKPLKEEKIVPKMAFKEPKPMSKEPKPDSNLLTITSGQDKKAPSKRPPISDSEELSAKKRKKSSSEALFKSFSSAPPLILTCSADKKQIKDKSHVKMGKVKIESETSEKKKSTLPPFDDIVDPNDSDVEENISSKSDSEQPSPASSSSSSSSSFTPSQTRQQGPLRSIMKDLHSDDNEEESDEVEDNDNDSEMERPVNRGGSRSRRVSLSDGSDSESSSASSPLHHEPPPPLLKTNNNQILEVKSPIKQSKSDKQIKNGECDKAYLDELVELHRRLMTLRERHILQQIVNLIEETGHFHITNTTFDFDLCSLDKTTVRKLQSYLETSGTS
PGC1a acetyl inh = inhibitors of PGC1a acetylation signal, primary screen, cell-based, U2OS, AlphaScreen, inhibitor mode; AlphaScreen anti-acetyl-lysine; with virally co-expressed GCN5 acetyltransferase; inhibition, % at 15.6 µM; 0.17% of 350,000 active;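 active = every replicate shows inhibition of at least 40%; inconclusive = mean inhibition at least 40% but some replicate below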;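 also: 0% = neutral control wells and 100% = positive control wells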
Xi reactivation = activators of inactive X chromosome reactivation, primary screen, imaging, XiGFP fibroblasts, GFP high-content imaging, set 2; XiGFP mouse fibroblasts, % GFP-positive cells imaging, 3 d; cells co-treated with 5-aza-dC sensitizer; scaled so ellipticine positive control = 100%; activation, % at 7.58 µM; 0.055% of 360,000 active;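 active = mean normalized replicate activation at least 10% and every replicate at or above 10%; inconclusive = only one of the two criteria met; inactive = mean below 10% and not all replicates reach 10%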;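 also: 0% = median of on-plate neutral control wells and 100% = ellipticine 6 µM median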
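System: SV40-immortalized XiGFP fibroblast cells, line 68-5-11 / Incubation: 3-day compound exposure, then 15 min fixation at room temperature / Compound: single concentration per compound, delivered by pin transfer / Buffer or medium: DMEM plus 5-aza-dC sensitizer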
Active calls of the source: *; ? = inconclusive; · = no result shown.

SMILES | PAX8 reporter | EWS-Fli inh | GSIS activator | MLL AF4-AF9 inh | PGC1a acetyl inh | Xi reactivation
Cc1nnc(-c2ccccc2)c(=O)n1/N=C/c1c(O)ccc2ccccc12 | · | · | · | · | 64* | ·
O=C(C[C@H]1C[C@@H]2c3cc(NC(=O)Nc4ccc(C(F)(F)F)cc4)ccc3O[C@@H]2[C@@H](CO)O1)NCc1ccc(Cl)cc1 | 89* | 21 | 0 | 2 | -8 | 0
CCn1cc(/C=C/c2cc[n+](C)cc2)c2ccccc21 | 77* | -16 | -60 | -2 | -3 | 0
COc1ccc(NC(=O)C2(C)Cc3c(-c4ccc5c(c4)OCO5)ccnc3O2)cc1 (centres undefined) | 29 | 53* | · | -3 | 0 | 0
O=C(/C=C/Nc1ccc(F)cc1F)c1ccco1 | -36 | 65* | -1 | 5 | -7 | 0
COc1ccc(NC(=O)c2ccc([N+](=O)[O-])o2)cc1 | 76* | -27 | 0 | 4 | -42 | 0
C[C@H](CO)N1C[C@H](C)[C@@H](CN(C)Cc2ccncc2)Oc2ccc(NC(=O)Nc3cccc4ccccc34)cc2CC1=O | 67* | · | -40 | 4 | -6 | -1
Cc1noc(C)c1NC(=O)Nc1ccc2c(c1)C(=O)N([C@H](C)CO)C[C@H](C)[C@H](CN(C)S(=O)(=O)c1ccc(Cl)cc1)OCCCC[C@H](C)O2 | 18 | · | 1 | 3 | 0 | 0
COc1ccc(/C=C2\SC(=S)N(CCCC(=O)N3CCCCC3CCO)C2=O)cc1 (centres undefined) | 75* | · | -39 | 12 | 3 | 0
C[C@@H]1CCCCO[C@@H](CN(C)S(=O)(=O)c2cccs2)[C@H](C)CN([C@@H](C)CO)C(=O)c2cc(NC(=O)Nc3ccc(C(F)(F)F)cc3)ccc2O1 | 65* | -6 | 7 | -1 | 11 | 0
NC(=O)C1CCN(C(=O)CCNS(=O)(=O)c2ccccc2F)CC1 | 8 | -2 | 48* | -3 | · | 0
O=C(Nc1cccc(O)c1)c1cccc(S(=O)(=O)N2CCCC2)c1 | · | · | 1 | · | 42 | ·
COc1ccc(NC(=O)Nc2ccc3c(c2)C(=O)N([C@@H](C)CO)C[C@H](C)[C@@H](CN(C)C(=O)Cc2ccccc2)OCCCC[C@H](C)O3)cc1 | 23 | 14 | -23 | -1 | 8 | 0
Cc1cc(Br)cc(Cl)c1OC(=O)c1cnccn1 | 12 | 2 | 5 | -1 | 2 | 0
Cc1ccc2oc(-c3ccc(C)c(NC(=O)Cc4cccs4)c3)nc2c1 | · | · | · | · | -11 | ·
C[C@H]1CN([C@@H](C)CO)S(=O)(=O)c2ccc(C3=CCCC3)cc2O[C@@H]1CN(C)S(C)(=O)=O | · | 24 | -1 | · | -9 | 0
COc1ccc2nc(C)cc(NCc3ccc(F)cc3)c2c1 | 31 | 25 | 0 | -1 | -6 | 97*
C[C@H](CO)N1C[C@H](C)[C@@H](CN(C)Cc2ccc3c(c2)OCO3)Oc2ccc(NC(=O)C3CC3)cc2C1=O | 2 | -2 | 4 | 0 | 5 | 0
Clc1ccc(-c2ccnc(Oc3ccc4ccccc4c3)n2)cc1 | · | · | 114* | · | 12 | ·
CCOc1cc2c(c3c1C(c1ccccc1)N(S(=O)(=O)c1ccc(C)cc1)C3)C(=O)C=CC2=O (centres undefined) | 5 | 62* | · | -4 | -14 | 0
CCCCn1c(O)c(/C=C2\C=NN=C2c2ccccc2)sc1=S | · | · | 119* | · | -6 | ·
C=CCC[C@H](Cc1ccc(F)cc1)C(=O)OC[C@@H](Cc1c[nH]c2ccccc12)NC(=O)[C@H](CC=C)CC(=O)N(CCO)Cc1ccccc1 | 77* | 6 | -55 | 3 | -6 | 0
CC(C)NC(=O)Nc1ccc2c(c1)CC(=O)N([C@H](C)CO)C[C@H](C)[C@@H](CN(C)C(=O)NC1CCCCC1)O2 | -15 | · | 21 | -2 | 0 | 0
COc1ccc(OC)c(-c2cnc(OC(C)(C)C)nc2OC(C)(C)C)c1 | 11 | 71* | 3 | 1 | 3 | 0
CC(NC(=O)C(=O)N1CCOCC1)C(c1cccs1)N1CCN(c2ccccc2)CC1 (centres undefined) | 7 | 7 | 9 | 2 | 3 | 0
SMILES | PAX8 reporter | EWS-Fli inh | GSIS activator | MLL AF4-AF9 inh | PGC1a acetyl inh | Xi reactivation
C[C@@H]1CN([C@H](C)CO)C(=O)c2cc(N(C)C)ccc2O[C@@H](C)CCCCO[C@@H]1CN(C)Cc1ccc(C(=O)Nc2ccccc2N)cc1 | · | · | 20 | · | · | 0
O=C(C[C@@H]1C=C[C@H](NC(=O)C2CC2)[C@@H](CO)O1)Nc1nccs1 | 0 | 2 | 6 | 3 | 12 | 0
O=C(c1cccnc1)N(Cc1ccccc1)c1ccccc1 | · | -1 | 117* | 5 | -2 | ·
Cc1ccc(-c2ccc3c(c2)O[C@H](CN(C)Cc2cccnc2)[C@@H](C)CN([C@H](C)CO)S3(=O)=O)cc1 | · | 63* | -13 | 7 | -10 | -1
COc1cccc(/C=C2\SC(=S)N(CCC(=O)NNC(=O)c3ccccc3OC)C2=O)c1 | 35 | 9 | 8 | -23 | 3 | 0
COc1ccc(CC(=O)N2N=C(c3ccncc3)CC2(O)C(F)(F)F)cc1 (centres undefined) | 31 | 53* | -16 | -1 | · | 0
CCOc1ccc(-c2nnn(CC(=O)NCc3ccco3)n2)cc1 | -15 | · | · | · | -5 | ·
COc1ccc(S(=O)(=O)Nc2ccc3c(c2)C(=O)N([C@@H](C)CO)C[C@@H](C)[C@@H](CN(C)C(=O)Nc2ccc(C(F)(F)F)cc2)OCCCC[C@H](C)O3)cc1 | 9 | 2 | -26 | -2 | 10 | 0
C[C@@H]1CN([C@H](C)CO)S(=O)(=O)c2ccc(-c3cccnc3)cc2O[C@H]1CN(C)Cc1cncnc1 | · | 5 | 10 | 7 | -3 | -1
O=C(C[C@@H]1C[C@H]2c3cc(NC(=O)CC4CC4)ccc3O[C@H]2[C@@H](CO)O1)NCc1ccccc1F | · | -8 | 0 | -2 | -6 | 0
C[C@@H]1CN([C@H](C)CO)C(=O)c2cccc(NC(=O)c3ccc(-c4nccs4)cc3)c2O[C@@H]1CN(C)C(=O)Nc1ccc(F)cc1 | 6 | -13 | -5 | -7 | 4 | -1
COc1ccc(OC)c(NC(=O)c2cc3c(Cl)nc4ccccc4c3s2)c1 | 15 | · | 52* | · | · | 0
Cc1cccc(NC(=O)c2onc3c2CCCC3)n1 | 31 | 71* | 9 | 3 | 6 | 0

High-throughput results (PubChem)
